Results reported in ChEMBL document CHEMBL1123822, “Lysosomotropic agents. 7. Broad-spectrum antifungal activity of lysosomotropic detergents” (1987).
Converted amounts (≈) assume the structure as drawn.

Legend:
Format in all cases: functional
[1] = system: Candida albicans; test: The compound was tested for antifungal activity against Candida stellatoidea MY1017 using agar dilution assay
How it was run: (§1)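 Standardized agar dilution on Kimmig agar with 5% glycerol. Detergents solubilized in 10% Me2SO; desoxycholate-stabilized amphotericin B diluted and titrated in sterile distilled water. Twofold dilutions in sterile distilled water gave final agar concentrations of 128 to 0.06 μg/mL. Error limit ±1 dilution stage.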

[2] = system: Phoma; test: The compound was evaluated for zone inhibition against Phoma sp (MF4332) using disk diffusion assay; 13 slightly hazy
How it was run: (§2)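 Filter-paper disks (6.2 mm) loaded with 25 μL of a 250 μg/mL methanol solution, dried at room temperature, laid on seeded agar and rewet with 25 μL 10% aqueous Me₂SO. Media were unbuffered, pH ca. 4.5–5.6: potato dextrose agar for filamentous fungi, sabouraud dextrose agar for yeasts, unless noted. Inhibition zone diameter read after overnight incubation, ±1 mm. Zone edges scored fuzzy, slightly hazy, hazy or very hazy.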

[3] = system: Fusarium oxysporum; test: The compound was evaluated for zone inhibition against Fusarium oxysporum (MF4014) using disk diffusion assay; 15 Fuzzy edges; how it was run: as §2
[4] = system: Saccharomyces cerevisiae; test: The compound was evaluated for mean zone diameter (inhibition) against yeast at the concentration of 250 ug/mL
How it was run: (§3)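 Filter-paper disk diffusion (6.2 mm disks) with drug in methanol at the stated level, 25 μL per disk. Disks were air-dried at room temperature, laid on seeded agar, rewet with 25 μL 10% aqueous Me₂SO and incubated overnight. Media were unbuffered, pH ca. 4.5–5.6. The panel was 21 yeasts and 21 filamentous fungi. Zones of 0 mm were excluded from means.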

[5] = system: Saccharomyces cerevisiae; test: The compound was evaluated for mean zone diameter (inhibition) against yeast at the concentration of 1000 ug/mL
How it was run: (§4)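 Disk diffusion: drug in methanol spotted on 6.2 mm paper disks (25 μL/disk), dried at room temperature, laid on seeded agar, rewet with 25 μL 10% aqueous Me₂SO; zones read after overnight incubation. Unbuffered acidic media (pH ca. 4.5–5.6). Panel of 21 yeasts and 21 filamentous fungi; zones of 0 mm excluded from means.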

[6] = system: Candida albicans; test: The compound was tested for antifungal activity against Candida albicans MY0992 using agar dilution assay
How it was run: (§5)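 Standardized agar dilution in Kimmig agar with 5% glycerol. Lysosomotropic detergents solubilized in 10% Me₂SO. Twofold serial dilutions in sterile distilled water gave final agar concentrations of 128 to 0.06 μg/mL. Stated error ±1 dilution stage.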

[7] = system: Candida tropicalis; test: The compound was tested for antifungal activity against Candida tropicalis MY1011 using agar dilution assay; how it was run: as §1
[8] = system: Ophiostoma ulmi; test: The compound was evaluated for zone inhibition against Ceratocystis ulmi (MF4042) using disk diffusion assay; 12 slightly hazy
How it was run: (§6)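 Disk diffusion: 25 μL of 250 μg/mL drug in methanol on 6.2 mm paper disks, dried at room temperature, placed on seeded agar and rewet with 25 μL 10% aqueous Me₂SO. Zones were read after overnight incubation, ±1 mm. Media were unbuffered, pH ca. 4.5–5.6: potato dextrose agar for filamentous fungi, Sabouraud dextrose for yeasts, unless YNB (76 mM ammonium sulfate, sole nitrogen source) or YED is named. Zone edges were scored fuzzy, slightly hazy, hazy or very hazy.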

[9] = system: Cryptococcus neoformans; test: The compound was tested for antifungal activity against Cryptococcus neoformans MY1146 using agar dilution assay; how it was run: as §1
[10] = system: Candida albicans; test: The compound was tested for antifungal activity against Candida albicans MY1013 using agar dilution assay; how it was run: as §5
[11] = system: Rhizomucor miehei; test: The compound was evaluated for zone inhibition against Rhizomucor miehei (MF4784) using disk diffusion assay; 9 hazy; how it was run: as §2
[12] = system: Cryptococcus neoformans; test: The compound was tested for antifungal activity against Cryptococcus neoformans MY1051 using agar dilution assay; how it was run: as §1
[13] = system: Saccharomyces cerevisiae; test: The compound was evaluated for mean zone diameter (inhibition) against yeast at the concentration of 62.5 ug/mL; how it was run: as §3
[14] = system: Pichia kudriavzevii; test: The compound was tested for antifungal activity against Candida krusei MY1020 using agar dilution assay; how it was run: as §5
[15] = system: Nakaseomyces glabratus; test: The compound was tested for antifungal activity against Torulopsis glabrata MY1059 using agar dilution assay; how it was run: as §1
[16] = system: Candida parapsilosis; test: The compound was tested for antifungal activity against Candida parapsilosis MY1010 using agar dilution assay; conditions: Lodderomyces parapsilosis; how it was run: as §5
[17] = system: Saccharomyces cerevisiae; test: The compound was evaluated for mean zone diameter (inhibition) against yeast at the concentration of 500 ug/mL; how it was run: as §4
[18] = system: Candida tropicalis; test: The compound was tested for antifungal activity against Candida tropicalis MY1012 using agar dilution assay; how it was run: as §1
[19] = system: Kluyveromyces marxianus; test: The compound was evaluated for zone inhibition against Candida pseudotropicalis MY1100 using disk diffusion assay; 19 slightly hazy; how it was run: as §6
[20] = system: Trichoderma; test: The compound was evaluated for zone inhibition against Trichoderma sp (MF4064) using disk diffusion assay; 16 Fuzzy edges; how it was run: as §2
[21] = system: Saccharomyces cerevisiae; test: The compound was tested for antifungal activity against Saccharomyces cerevisiae MY1027 using agar dilution assay; how it was run: as §1
[22] = system: Nakaseomyces glabratus; test: The compound was evaluated for zone inhibition against Torulopsis glabrata MY1062 using disk diffusion assay; 7 very hazy; how it was run: as §2
[23] = system: Kluyveromyces marxianus; test: The compound was evaluated for zone inhibition against Kluyveromyces fragilis MY1113 using disk diffusion assay; 15 slightly hazy; how it was run: as §2
[24] = system: Penicillium; test: The compound was evaluated for zone inhibition against Penicillium sp (MF5020) using disk diffusion assay; 15 Fuzzy edges; how it was run: as §2
[25] = system: Penicillium; test: The compound was evaluated for zone inhibition against Penicillium sp (MF5016) using disk diffusion assay; 18 Fuzzy edges; how it was run: as §2
[26] = system: Candida albicans; test: The compound was tested for antifungal activity against Candida albicans MY1058 using agar dilution assay; how it was run: as §5
[27] = system: Papiliotrema laurentii; test: The compound was evaluated for zone inhibition against Cryptococcus laurentii MY1074 using disk diffusion assay; 7 very hazy; how it was run: as §2
[28] = system: Penicillium italicum; test: The compound was tested for antifungal activity against Penicillium italicum MF2819 using agar dilution assay; how it was run: as §1
[29] = system: Cephalosporium; test: The compound was evaluated for zone inhibition against Cephalosporium sp (MF4641) using disk diffusion assay; 12 slightly hazy; how it was run: as §6
[30] = system: Ustilago maydis; test: The compound was evaluated for zone inhibition against Ustilago zeae (MF1996) using disk diffusion assay; 14 slightly hazy; how it was run: as §2
[31] = system: Saccharomyces cerevisiae; test: The compound was evaluated for zone inhibition against Saccharomyces cerevisiae MY410 using disk diffusion assay; how it was run: as §2
[32] = system: Papiliotrema laurentii; test: The compound was evaluated for zone inhibition against Cryptococcus laurentii MY1073 using disk diffusion assay; how it was run: as §6
[33] = system: Diutina rugosa; test: The compound was tested for antifungal activity against Candida rugosa MY1022 using agar dilution assay; how it was run: as §5
[34] = system: Penicillium; test: The compound was evaluated for zone inhibition against Penicillium sp (MF5014) using disk diffusion assay; 17 slightly hazy; how it was run: as §2
[35] = system: Kluyveromyces marxianus; test: The compound was tested for antifungal activity against Candida pseudotropicalis MY1040 using agar dilution assay; how it was run: as §5
[36] = system: Aspergillus fumigatus; test: The compound was tested for antifungal activity against Aspergillus fumigatus MF4839 using agar dilution assay; how it was run: as §5
[37] = system: Candida albicans; test: The compound was tested for antifungal activity against Candida albicans My1029 using agar dilution assay; how it was run: as §5
[38] = system: Saccharomyces cerevisiae; test: The compound was evaluated for mean zone diameter (inhibition) against yeast at the concentration of 125 ug/mL; how it was run: as §3
[39] = system: Saccharomyces cerevisiae; test: The compound was evaluated for zone inhibition against Saccharomyces cerevisiae YED MY34 using disk diffusion assay; 8 slightly hazy; how it was run: as §2
[40] = system: Candida albicans; test: The compound was tested for antifungal activity against Candida albicans MY1055 using agar dilution assay; how it was run: as §5
[41] = system: Aspergillus flavus; test: The compound was tested for antifungal activity against Aspergillus flavus MF0383 using agar dilution assay; how it was run: as §5
[42] = system: Naganishia albida; test: The compound was evaluated for zone inhibition against Cryptococcus albidus MY1070 using disk diffusion assay; 9 very hazy; how it was run: as §6
[43] = system: Papiliotrema laurentii; test: The compound was evaluated for zone inhibition against Cryptococcus laurentii MY1077 using disk diffusion assay; 9 hazy; how it was run: as §2
[44] = system: Candida parapsilosis; test: The compound was tested for antifungal activity against Candida parapsilosis MY1009 using agar dilution assay; conditions: Lodderomyces parapsilosis; how it was run: as §5
[45] = system: Trichoderma viride; test: The compound was evaluated for zone inhibition against Trichoderma lignorum (MF3560) using disk diffusion assay; 13 Fuzzy edges; how it was run: as §2
[46] = system: Meyerozyma guilliermondii; test: The compound was tested for antifungal activity against Candida guilliermondii MY1019 using agar dilution assay; how it was run: as §5
[47] = system: Cercospora beticola; test: The compound was evaluated for zone inhibition against Cercospora beticola (MF4608) using disk diffusion assay; 8 hazy; how it was run: as §6

MIC [1]: 32 µg/mL (≈ 125 µM) | MIC [6]: 64 µg/mL (≈ 251 µM) | MIC [7]: 32 µg/mL (≈ 125 µM) | MIC [9]: 32 µg/mL (≈ 125 µM) | MIC [10]: 32 µg/mL (≈ 125 µM) | MIC [12]: 16 µg/mL (≈ 62.6 µM) | MIC [14]: 32 µg/mL (≈ 125 µM) | MIC [15]: 64 µg/mL (≈ 251 µM) | MIC [16]: 16 µg/mL (≈ 62.6 µM) | MIC [18]: 16 µg/mL (≈ 62.6 µM) | MIC [21]: 32 µg/mL (≈ 125 µM) | MIC [26]: 32 µg/mL (≈ 125 µM) | MIC [28]: 32 µg/mL (≈ 125 µM) | MIC [33]: 32 µg/mL (≈ 125 µM) | MIC [35]: 32 µg/mL (≈ 125 µM) | MIC [36]: 64 µg/mL (≈ 251 µM) | MIC [37]: 32 µg/mL (≈ 125 µM) | MIC [40]: 32 µg/mL (≈ 125 µM) | MIC [41]: 64 µg/mL (≈ 251 µM) | MIC [44]: 64 µg/mL (≈ 251 µM) | MIC [46]: 32 µg/mL (≈ 125 µM)
Structure (SMILES): CCCCCCCCCCCCN1CCOCC1
Inhibition zone [2]: 13 mm | Inhibition zone [3]: 15 mm | Inhibition zone [4]: 11.4 mm | Inhibition zone [5]: 19 mm | Inhibition zone [8]: 17 mm | Inhibition zone [11]: 9 mm | Inhibition zone [13]: 8.6 mm | Inhibition zone [17]: 12.8 mm | Inhibition zone [19]: 19 mm | Inhibition zone [20]: 16 mm | Inhibition zone [22]: 7 mm | Inhibition zone [23]: 15 mm | Inhibition zone [24]: 15 mm | Inhibition zone [25]: 18 mm | Inhibition zone [27]: 7 mm | Inhibition zone [29]: 12 mm | Inhibition zone [30]: 14 mm | Inhibition zone [31]: 0 mm | Inhibition zone [32]: 0 mm | Inhibition zone [34]: 17 mm | Inhibition zone [38]: 10.2 mm | Inhibition zone [39]: 8 mm | Inhibition zone [42]: 9 mm | Inhibition zone [43]: 9 mm | Inhibition zone [45]: 13 mm | Inhibition zone [47]: 8 mm
